The Tmax is the time from dosing to the highest level. By Papp A→B is commonly meant how fast a substance crosses the layer from the apical side. By clearance is commonly meant the volume of plasma or blood freed of the substance per unit of time. Read a high clearance as a high capacity for elimination. The half-life is the time needed for the level to fall by half in the phase considered. Lower therefore signals fast loss.

Data set [1] concerns the target Growth hormone secretagogue receptor type 1 (Homo sapiens, UniProt Q92847). The data set is described as follows: Agonist activity at recombinant human GHSR1a expressed in HEK293 cells assessed as induction of intracellular calcium release after 15 mins by FLIPR assay. The conditions noted are these: hek293. Type of data set: functional, cell-based. An outline of the steps: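 HEK293 cells stably expressing human GHSR1a, seeded 24 h before the run, then loaded with calcium dye for 30-60 min at room temperature or 37 °C. DMSO-dissolved compounds were added and intracellular calcium release was monitored by FLIPR fluorescence.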

A short description of data set [2]: Clearance in mouse liver microsomes at 0.625 uM preincubated for 5 mins followed by NADPH addition and measured after 60 mins by LC-MS/MS analysis. Type of data set: ADME, microsome. The conditions noted are these: read-out: CLH. An outline of the steps:
(§1)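 Liver microsomes (0.625 mg/mL protein) in 50 mM potassium phosphate pH 7.4 with 0.625 µM test item, prewarmed 5 min at 37 °C. Reaction started with NADPH (5 mM solution). Samples taken at 0, 5, 15, 30 and 60 min into cold MeCN with internal standard, analysed by LC-MS/MS. Intrinsic clearance derived by the half-life approach.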

Data set [3] in a line: Clearance in human liver microsomes at 0.625 uM preincubated for 5 mins followed by NADPH addition and measured after 60 mins by LC-MS/MS analysis. The class given is ADME, microsome. As to conditions: read-out: CLH. In short, it runs like this:
as §1
(Microsomes from liver hold many membrane-bound enzymes, among them those of drug oxidation.)

The nature of data set [4]: Tmax in rat at 3 mg/kg, po via gavage by LC-MS/MS analysis. Type of data set: ADME, organism-based. As to conditions: in vivo. An outline of the steps:
(§2)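 Rats given 3 mg/kg by oral gavage as a suspension in 2% DMSO/98% of 0.5% CMC. EDTA plasma sampled at 0.25–24 h and analysed by LC-MS/MS. Bioavailability estimated against the 3 mg/kg i.v. arm.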

For another data set, the system named is MDR1. The data set is described as follows: Apparent permeability across apical to basolateral side in MDCK2 cells expressing human MDR1 at 1 uM after 90 mins in absence of MDR1 inhibitor cyclosporine A by LC-MS/MS analysis. Type of data set: ADME, cell-based, Canis lupus familiaris, MDCK-II. The conditions noted are these: dog, MDCK-MDR1. In short, it runs like this:
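MDR1-MDCKII monolayers grown 4 days on transwell inserts, with integrity checked by TEER. Test item at 1 µM in HBSS/10 mM HEPES/25 mM glucose pH 7.4, in duplicate, added to the apical side. Receiver sampled after 90 min at 37 °C and analysed by LC-MS/MS; Papp = (dMr/dt)/(A×C0).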

The nature of data set [5]: Plasma clearance in rat at 3 mg/kg, iv after 24 hrs by LC-MS/MS analysis. The class given is ADME, organism-based. An outline of the steps:
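Rats given 3 mg/kg i.v. via tail vein, in 2% DMSO/50% of 40% HP-β-CD. EDTA plasma sampled at 0.08–24 h and analysed by LC-MS/MS, calibration range 5-5000 ng/mL.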

The subject of the next data set is Mus musculus. Description: Anti-obesity activity in C57BL/6J mouse assessed as inhibition of anamorelin-induced increase in food intake by measuring cumulative food intake at 30 mg/kg, po pretreated for 10 mins followed by anamorelin addition and measured after 4 hrs post dose (reference value: 2.09 +/- 0.08 g).
A short description of data set [6]: Half life in rat at 3 mg/kg, po via gavage by LC-MS/MS analysis. Type of data set: ADME, organism-based. As to conditions: in vivo. In short, it runs like this: as §2
Data set [7] is described as follows: Protein binding in rat plasma at 1 uM after 6 hrs by equilibrium dialysis. The class given is ADME, cell-free. As to conditions: read-out: PPB. An outline of the steps:
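Compound spiked at 1.0 µM final (0.5% DMSO) into plasma. Equilibrium dialysis against DPBS pH 7.4 across a 12–14 kD membrane for 6 h at 37 °C, in triplicate. Buffer-only controls used for nonspecific binding. Unbound fraction = acceptor/donor concentration by LC-MS/MS; reported as % bound.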

Chain of Growth hormone secretagogue receptor type 1 (Q92847 whole entry): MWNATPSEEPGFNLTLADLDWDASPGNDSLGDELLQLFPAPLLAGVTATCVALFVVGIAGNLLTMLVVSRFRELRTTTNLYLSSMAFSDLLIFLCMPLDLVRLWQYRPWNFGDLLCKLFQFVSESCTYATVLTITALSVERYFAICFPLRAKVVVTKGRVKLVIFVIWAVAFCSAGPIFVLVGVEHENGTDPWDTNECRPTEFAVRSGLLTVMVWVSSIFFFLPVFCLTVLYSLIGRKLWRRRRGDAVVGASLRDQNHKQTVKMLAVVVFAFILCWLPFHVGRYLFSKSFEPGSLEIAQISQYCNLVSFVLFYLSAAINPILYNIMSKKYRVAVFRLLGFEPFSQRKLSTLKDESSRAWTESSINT

As for `Cc1cc(-c2ccc3c(c2)CC[C@H]3N2CCC(N(C)C(=O)N[C@@H](C)c3ccc(C#CC4CC4)c(Cl)c3Cl)CC2)ncn1`, the EC50 entry in data set [1] was “Not Active”. Also, the results for the microsomal CLint at 0.625 µM in [2] and in [3] were less than 10 µL/min/mg and 74.7 µL/min/mg, respectively. For the same compound, the time to peak (Tmax) in data set [4] is 6.7 h. In addition, the Papp A→B at 1.5 h, 1 µM with MDR1 came out at 3.9 ×10⁻⁶ cm/s. In data set [5], this compound had a clearance of 15.2 mL/min/kg. Also, the Activity with Mus musculus was 1.45 g. In [6], this compound gave a half-life of 15.8 h. Besides, the fraction unbound at 6 h, 1 µM in data set [7] is 0.0001.

Source of the values: ChEMBL document CHEMBL4257564, “Rational Design, Synthesis, and Pharmacological Characterization of Novel Ghrelin Receptor Inverse Agonists as Potential Treatment against Obesity-Related Metabolic Diseases” (J Med Chem, 2018).
